Measurements reported in BindingDB's records for doi:10.1021/jm00031a021 (Tap Pharmaceuticals, 1994).

Biological target: T1, Gonadotropin-releasing hormone receptor (Rattus norvegicus, UniProt P30969)
T1 sequence (P30969 whole entry): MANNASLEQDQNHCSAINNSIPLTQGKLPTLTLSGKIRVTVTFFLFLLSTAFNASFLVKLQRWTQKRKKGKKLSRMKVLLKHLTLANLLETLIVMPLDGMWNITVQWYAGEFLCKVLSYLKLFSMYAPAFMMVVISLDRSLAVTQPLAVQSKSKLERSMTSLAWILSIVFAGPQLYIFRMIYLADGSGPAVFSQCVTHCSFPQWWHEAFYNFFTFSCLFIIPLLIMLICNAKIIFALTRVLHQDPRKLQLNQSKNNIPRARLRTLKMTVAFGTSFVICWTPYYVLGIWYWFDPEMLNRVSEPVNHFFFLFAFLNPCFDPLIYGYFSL
Assay: Inhibition of the in vitro binding of [125I]-labeled leuprolide to the rat pituitary luteinizing hormone releasing hormone (LHRH) receptor.
Procedure, shortened: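 Rat pituitary LHRH receptor binding with 125I-labeled leuprolide as radioligand. pKI is the negative log of the analogue concentration inhibiting 50% of tracer binding. Compounds tested as TFA salts.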

Structure (SMILES) | Ki
CCNC(=O)[C@H]1CCCN1C(=O)[C@H](CCCN=C(N)N)NC(=O)[C@H](CC(C)C)NC(=O)[C@@H](Cc1c[nH]c2ccccc12)NC(=O)[C@H](Cc1ccc(O)cc1)NC(=O)[C@H](CO)NC(=O)[C@H](Cc1c[nH]c2ccccc12)NC(=O)CCc1ccc(Cl)cc1 | 0.076 nM
CCNC(=O)[C@@H]1CCCN1C(=O)[C@H](CCCN=C(N)N)NC(=O)[C@H](CC(C)C)NC(=O)[C@@H](Cc1c[nH]c2ccccc12)NC(=O)[C@H](Cc1ccc(O)cc1)NC(=O)[C@H](CO)NC(=O)[C@H](Cc1c[nH]c2ccccc12)NC(=O)CCc1ccc(C(F)(F)F)cc1 | 0.275 nM
CC(C)C[C@H](NC(=O)[C@@H](CCCCNC(=O)c1cccnc1)NC(=O)[C@H](Cc1ccc(O)cc1)N(C)C(=O)[C@H](CO)NC(=O)[C@H](Cc1cccc2ccccc12)NC(=O)CCc1ccc(F)cc1)C(=O)N[C@@H](CCCCNC(C)C)C(=O)N1CCC[C@@H]1C(=O)O | 0.537 nM
CCNC(=O)[C@H]1CCCN1C(=O)[C@H](CCCN=C(N)N)NC(=O)[C@H](CC(C)C)NC(=O)[C@@H](CCCCNC(=O)c1cccnc1)NC(=O)[C@H](Cc1ccc(O)cc1)NC(=O)[C@H](CO)NC(=O)C(Cc1c[nH]c2ccccc12)NC(=O)CCc1ccc(F)cc1 (some centres not stated) | 0.347 nM
CCNC(=O)[C@@H]1CCCN1C(=O)[C@H](CCCN=C(N)N)NC(=O)[C@H](CC(C)C)NC(=O)[C@@H](Cc1c[nH]c2ccccc12)NC(=O)[C@H](Cc1ccc(O)cc1)NC(=O)[C@H](CO)NC(=O)[C@H](Cc1c[nH]c2ccccc12)NC(=O)c1cc2ccccc2[nH]1 | 17 nM
CCNC(=O)[C@@H]1CCCN1C(=O)[C@H](CCCN=C(N)N)NC(=O)[C@H](CC(C)C)NC(=O)[C@@H](Cc1c[nH]c2ccccc12)NC(=O)[C@H](Cc1ccc(O)cc1)NC(=O)[C@H](CO)NC(=O)[C@@H](Cc1c[nH]c2ccccc12)NC(=O)c1cc2ccccc2[nH]1 | 0.076 nM
CCNC(=O)[C@H]1CCCN1C(=O)[C@H](CCCN=C(N)N)NC(=O)[C@H](CC(C)C)NC(=O)[C@@H](Cc1c[nH]c2ccccc12)NC(=O)[C@H](Cc1ccc(O)cc1)NC(=O)[C@H](CO)N(C)C(=O)[C@H](Cc1c[nH]c2ccccc12)NC(=O)CCc1ccc(F)cc1 | 0.135 nM
CCNC(=O)[C@@H]1CCCN1C(=O)[C@H](CCCN=C(N)N)NC(=O)[C@H](CC(C)C)NC(=O)[C@@H](Cc1c[nH]c2ccccc12)NC(=O)[C@H](Cc1ccc(O)cc1)NC(=O)[C@H](CO)NC(=O)[C@H](Cc1c[nH]c2ccccc12)NC(=O)CCc1cccc(F)c1 | 1.35 nM
CCNC(=O)[C@@H]1CCCN1C(=O)[C@H](CCCN=C(N)N)NC(=O)[C@H](CC(C)C)NC(=O)[C@@H](Cc1c[nH]c2ccccc12)NC(=O)[C@H](Cc1ccc(O)cc1)NC(=O)[C@H](CO)NC(=O)[C@H](Cc1c[nH]c2ccccc12)NC(=O)c1cc2cc(F)ccc2[nH]1 | 12.3 nM
CCNC(=O)[C@H]1CCCN1C(=O)[C@H](CCCN=C(N)N)NC(=O)[C@H](CC(C)C)NC(=O)[C@@H](Cc1c[nH]c2ccccc12)NC(=O)[C@H](Cc1ccc(O)cc1)NC(=O)[C@H](CO)NC(=O)[C@H](Cc1c[nH]c2ccccc12)NC(=O)[C@@H](N)Cc1ccccc1 | 83.2 nM
CCNC(=O)[C@@H]1CCCN1C(=O)[C@H](CCCN=C(N)N)NC(=O)[C@H](CC(C)C)NC(=O)[C@@H](Cc1c[nH]c2ccccc12)NC(=O)[C@H](Cc1ccc(O)cc1)NC(=O)[C@H](CO)NC(=O)[C@H](Cc1c[nH]c2ccccc12)NC(=O)Cc1ccc(C(F)(F)F)cc1 | 0.646 nM
CCNC(=O)[C@@H]1CCCN1C(=O)[C@H](CCCN=C(N)N)NC(=O)[C@H](CC(C)C)NC(=O)[C@@H](Cc1c[nH]c2ccccc12)NC(=O)[C@H](Cc1ccc(O)cc1)NC(=O)[C@H](CO)NC(=O)[C@H](Cc1c[nH]c2ccccc12)NC(=O)Cc1ccccc1 | 0.832 nM
CCNC(=O)[C@H]1CCCN1C(=O)[C@H](CCCN=C(N)N)NC(=O)[C@H](CC(C)C)NC(=O)[C@@H](Cc1c[nH]c2ccccc12)NC(=O)[C@H](Cc1ccc(O)cc1)N(C)C(=O)[C@H](CO)NC(=O)[C@H](Cc1c[nH]c2ccccc12)NC(=O)CCc1ccc(Cl)cc1 | 0.071 nM
CCNC(=O)[C@H]1CCCN1C(=O)[C@H](CCCN=C(N)N)NC(=O)[C@H](CC(C)C)NC(=O)[C@@H](Cc1c[nH]c2ccccc12)NC(=O)[C@H](Cc1ccc(O)cc1)NC(=O)[C@@H]1CC(O)CN1C(=O)[C@H](Cc1c[nH]c2ccccc12)NC(=O)CCc1ccc(F)cc1 (some centres not stated) | 1.29 nM

The next compounds have a lower Ki than those just listed; values first:

Ki | Structure (SMILES)
0.052 nM | CCNC(=O)[C@@H]1CCCN1C(=O)[C@H](CCCN=C(N)N)NC(=O)[C@H](CC(C)C)NC(=O)[C@@H](Cc1c[nH]c2ccccc12)NC(=O)[C@H](Cc1ccc(O)cc1)NC(=O)[C@H](CO)NC(=O)[C@H](Cc1c[nH]c2ccccc12)NC(=O)CCc1ccc(F)c(F)c1
0.04 nM | CCNC(=O)[C@@H]1CCCN1C(=O)[C@H](CCCN=C(N)N)NC(=O)[C@H](CC(C)C)NC(=O)[C@@H](Cc1c[nH]c2ccccc12)NC(=O)[C@H](Cc1ccc(O)cc1)NC(=O)[C@H](CO)NC(=O)[C@H](Cc1c[nH]c2ccccc12)NC(=O)CCc1ccc(F)cc1F
0.039 nM | CCNC(=O)[C@H]1CCCN1C(=O)[C@H](CCCN=C(N)N)NC(=O)[C@H](CC(C)C)NC(=O)[C@@H](Cc1c[nH]c2ccccc12)NC(=O)[C@H](Cc1ccc(O)cc1)N(C)C(=O)[C@H](CO)NC(=O)[C@H](Cc1c[nH]c2ccccc12)NC(=O)CCc1ccc(F)cc1F
0.038 nM | CCNC(=O)[C@H]1CCCN1C(=O)[C@H](CCCN=C(N)N)NC(=O)[C@H](CC(C)C)NC(=O)[C@@H](Cc1ccc(O)cc1)NC(=O)[C@@H](Cc1ccc(O)cc1)NC(=O)[C@H](CO)NC(=O)[C@H](Cc1c[nH]c2ccccc12)NC(=O)CCc1ccc(F)cc1
0.033 nM | CCNC(=O)[C@H]1CCCN1C(=O)[C@H](CCCN=C(N)N)NC(=O)[C@H](CC(C)C)NC(=O)[C@@H](Cc1c[nH]c2ccccc12)NC(=O)[C@H](Cc1ccc(O)cc1)N(C)C(=O)[C@H](CO)NC(=O)[C@H](Cc1c[nH]c2ccccc12)NC(=O)CCc1ccc(F)cc1
0.026 nM | CCNC(=O)[C@H]1CCCN1C(=O)[C@H](CCCN=C(N)N)NC(=O)[C@H](CC(C)C)NC(=O)[C@@H](CCCCNC(=O)c1cccnc1)NC(=O)[C@H](Cc1ccc(O)cc1)N(C)C(=O)[C@H](CO)NC(=O)[C@H](Cc1c[nH]c2ccccc12)NC(=O)CCc1cccc(F)c1
0.023 nM | CCNC(=O)[C@H]1CCCN1C(=O)[C@H](CCCN=C(N)N)NC(=O)[C@H](CC(C)C)NC(=O)[C@@H](CCCCNC(=O)c1cccnc1)NC(=O)[C@H](Cc1ccc(O)cc1)NC(=O)[C@H](CO)NC(=O)[C@H](Cc1c[nH]c2ccccc12)NC(=O)CCc1ccc(F)cc1
0.022 nM | CCNC(=O)[C@@H]1CCCN1C(=O)[C@H](CCCN=C(N)N)NC(=O)[C@H](CC(C)C)NC(=O)[C@@H](Cc1c[nH]c2ccccc12)NC(=O)[C@H](Cc1ccc(O)cc1)NC(=O)[C@H](CO)NC(=O)[C@H](Cc1ccc(O)cc1)NC(=O)CCc1ccc(F)cc1
0.02 nM | CCNC(=O)[C@H]1CCCN1C(=O)[C@H](CCCN=C(N)N)NC(=O)[C@H](CC(C)C)NC(=O)[C@@H](CCCCNC(=O)c1cccnc1)NC(=O)[C@H](Cc1ccc(O)cc1)N(C)C(=O)[C@H](CO)NC(=O)[C@H](Cc1c[nH]c2ccccc12)NC(=O)CCc1ccc(F)cc1F
0.02 nM | CCNC(=O)[C@H]1CCCN1C(=O)[C@H](CCCN=C(N)N)NC(=O)[C@H](CC(C)C)NC(=O)[C@@H](CCCCNC(=O)c1cccnc1)NC(=O)[C@H](Cc1ccc(O)cc1)N(C)C(=O)[C@H](CO)NC(=O)[C@H](Cc1c[nH]c2ccccc12)NC(=O)CCc1ccc(Cl)cc1
0.018 nM | CCNC(=O)[C@H]1CCCN1C(=O)[C@H](CCCN=C(N)N)NC(=O)[C@H](CC(C)C)NC(=O)[C@@H](Cc1ccc(Cl)cc1)NC(=O)[C@H](Cc1ccc(O)cc1)NC(=O)[C@H](CO)NC(=O)[C@H](Cc1c[nH]c2ccccc12)NC(=O)CCc1ccc(F)cc1
0.017 nM | CCNC(=O)[C@H]1CCCN1C(=O)[C@H](CCCN=C(N)N)NC(=O)[C@H](CC(C)C)NC(=O)[C@@H](CCCCNC(=O)c1cccnc1)NC(=O)[C@H](Cc1ccc(O)cc1)N(C)C(=O)[C@H](CO)NC(=O)[C@H](Cc1c[nH]c2ccccc12)NC(=O)CCc1ccc(F)cc1
0.017 nM | CCNC(=O)[C@H]1CCCN1C(=O)[C@H](CCCN=C(N)N)NC(=O)[C@H](CC(C)C)NC(=O)[C@@H](Cc1c[nH]c2ccccc12)NC(=O)[C@H](Cc1ccc(O)cc1)NC(=O)[C@H](CO)NC(=O)C(Cc1cccc2ccccc12)NC(=O)CCc1ccc(F)cc1 (some centres not stated)
0.017 nM | CCNC(=O)[C@H]1CCCN1C(=O)[C@H](CCCN=C(N)N)NC(=O)[C@H](CC(C)C)NC(=O)[C@@H](Cc1c[nH]c2ccccc12)NC(=O)[C@H](Cc1ccc(O)cc1)NC(=O)[C@H](CO)NC(=O)[C@H](Cc1cccc2ccccc12)NC(=O)CCc1ccc(F)cc1
0.016 nM | CC(C)C[C@H](NC(=O)[C@@H](CCCCNC(=O)c1cccnc1)NC(=O)[C@H](Cc1ccc(O)cc1)N(C)C(=O)[C@H](CO)NC(=O)[C@H](Cc1cccc2ccccc12)NC(=O)CCc1ccc(F)cc1)C(=O)N[C@@H](CCCCNC(C)C)C(=O)N1CCC[C@@H]1C(N)=O
0.012 nM | CCNC(=O)[C@H]1CCCN1C(=O)[C@H](CCCN=C(N)N)NC(=O)[C@H](CC(C)C)NC(=O)[C@@H](Cc1c[nH]c2ccccc12)NC(=O)[C@H](Cc1ccc(O)cc1)NC(=O)[C@H](CO)NC(=O)[C@@H]1CCCN1C(=O)CCc1ccc(F)cc1
0.01 nM | CCNC(=O)[C@H]1CCCN1C(=O)[C@H](CCCN=C(N)N)NC(=O)[C@H](CC(C)C)NC(=O)[C@@H](Cc1ccc(O)cc1)NC(=O)[C@@H](Cc1ccc(O)cc1)NC(=O)[C@H](CO)NC(=O)[C@@H](Cc1c[nH]c2ccccc12)NC(=O)CCc1ccc(F)cc1
0.002 nM | CCNC(=O)[C@H]1CCCN1C(=O)[C@H](CCCCNC(C)C)NC(=O)[C@H](CC(C)C)NC(=O)[C@@H](CCCCNC(=O)c1cccnc1)NC(=O)[C@H](Cc1ccc(O)cc1)N(C)C(=O)[C@H](CO)NC(=O)[C@H](Cc1cccc2ccccc12)NC(=O)CCc1ccc(F)cc1
